Screening results deposited in PubChem BioAssay by Broad Institute.
FN deposition inh = fibronectin deposition inhibition | AH1F fibroblasts, Alexa488-fibronectin deposition fluorescence, overnight | 350,000 compounds, 0.086% hits | inhibition, % at 12.6 µM;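 active means mean inhibition across replicates of 30% or more, regardless of how many single replicates reach that level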;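 further: positive control wells lacked labelled fibronectin entirely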
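Schedule: 1 h cell adhesion before compound, then overnight fibronectin incubation; test system: AH1F fibroblast monolayer depositing Alexa488-labelled fibronectin into matrix; quantity: 10000 AH1F cells per well; probe or stimulus: fluorescent fibronectin at 24 nM final; signal: fluorescence, ex 485 nm, em 525 nm; evaluation: percent inhibition as loss of matrix-bound fibronectin fluorescence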
RAD52 inh = inhibitors of human RAD52 DNA annealing; recombinant RAD52 DNA annealing, FRET fluorescence; 360,000 compounds, 0.46% hits; inhibition, % at 18.7 µM;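 active means every replicate showing at least 50% inhibition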
PAX8 inh HTS = PAX8 transcriptional activity inhibition | RMG-I TPO-luciferase reporter, SteadyGlo, 24 h | inhibition, % at 12.6 µM | 360,000 compounds, 1.2% hits | AID 652154;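 active means mean replicate inhibition at least 60% with every replicate also reaching 60%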;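 further: luciferase light reporting Pax8 driven TPO promoter activity; plate controls were median of neutral control wells for no effect and mitoxantrone controls for full effect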
RAD54 branch = blocks human RAD54 Holliday junction branch migration | Q92698 | FAM/BHQ fluorescence | inhibition, % at 10.4 µM | 360,000 compounds, 0.14% hits;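 active means mean normalized replicate activity at least 40 and at least half of replicates scoring 40 or more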;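 further: 0% = median of neutral control wells and 100% = median of positive control wells; inhibitors cause a drop in the FAM fluorescence signal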
Target sequence (Q92698 whole entry, looked up): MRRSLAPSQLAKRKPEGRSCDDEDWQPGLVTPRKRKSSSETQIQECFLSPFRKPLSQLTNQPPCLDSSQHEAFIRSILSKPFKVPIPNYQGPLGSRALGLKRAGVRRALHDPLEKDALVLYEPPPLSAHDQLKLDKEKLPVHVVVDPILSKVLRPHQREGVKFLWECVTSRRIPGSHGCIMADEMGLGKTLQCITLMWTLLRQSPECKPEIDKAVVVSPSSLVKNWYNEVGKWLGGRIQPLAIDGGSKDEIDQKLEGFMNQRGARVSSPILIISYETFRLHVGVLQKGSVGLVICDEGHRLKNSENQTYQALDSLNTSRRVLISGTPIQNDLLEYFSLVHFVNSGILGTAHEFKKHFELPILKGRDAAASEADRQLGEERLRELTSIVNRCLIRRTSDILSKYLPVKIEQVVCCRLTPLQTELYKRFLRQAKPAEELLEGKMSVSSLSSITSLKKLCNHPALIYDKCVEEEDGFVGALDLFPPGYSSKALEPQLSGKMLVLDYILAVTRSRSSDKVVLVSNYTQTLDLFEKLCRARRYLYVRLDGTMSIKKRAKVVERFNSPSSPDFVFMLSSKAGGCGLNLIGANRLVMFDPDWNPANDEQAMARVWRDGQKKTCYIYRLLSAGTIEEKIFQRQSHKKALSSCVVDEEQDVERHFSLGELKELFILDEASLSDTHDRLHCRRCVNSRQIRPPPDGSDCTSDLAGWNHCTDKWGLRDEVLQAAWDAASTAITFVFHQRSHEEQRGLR
* hit, by the source's call; ! = repeats disagree. The list is not random: actives were taken first. Their share in the collection is about 1.3%.

`C[C@@H]1CCCCO[C@H](CN(C)Cc2ccc3c(c2)OCO3)[C@H](C)CN([C@@H](C)CO)C(=O)c2cc(NC(=O)Nc3ccc(C(F)(F)F)cc3)ccc2O1` gave FN deposition inh -3, RAD52 inh 3, PAX8 inh HTS 63* and RAD54 branch -4.
For C[C@@H]1CCCCO[C@H](CN(C)Cc2ccc3c(c2)OCO3)[C@@H](C)CN([C@@H](C)CO)C(=O)c2cc(NC(=O)Nc3ccc(C(F)(F)F)cc3)ccc2O1 the results were RAD52 inh 61*, PAX8 inh HTS 101* and RAD54 branch 3.
O=C(Nc1ccc(NC(=O)c2ccc([N+](=O)[O-])o2)cc1Cl)c1ccco1 was read as FN deposition inh 6, RAD52 inh 2, PAX8 inh HTS 33 and RAD54 branch -10.
`CCC(=O)N1CCCCN2[C@@H](CO)[C@@H](c3ccc(C#CCOC)cc3)[C@@H]2C1` gave RAD52 inh -7, PAX8 inh HTS -15 and RAD54 branch 4.
O=C(N/N=C(\c1ccccc1)c1cccnc1)c1cccc(F)c1 was read as RAD52 inh -17, PAX8 inh HTS 73* and RAD54 branch -7.
CC(=O)Oc1ccc(C(=O)Nc2ccccc2C(=O)NCC(C)C)cc1 was read as FN deposition inh 5, PAX8 inh HTS -20 and RAD54 branch 4.
CC(=O)Nc1cccc(C(=O)N(CCc2ccccc2)Cc2ccccc2)c1 was read as FN deposition inh 0, RAD52 inh -2, PAX8 inh HTS -37 and RAD54 branch 0.
`Cc1ccc(S(=O)(=O)N2CCCCC2CCNC(=O)C(=O)NCc2cccnc2)cc1` (centres undefined) gave FN deposition inh 5, RAD52 inh 0 and PAX8 inh HTS 51.
C[C@@H]1CN([C@H](C)CO)C(=O)c2cc(NC(=O)Cc3ccccc3)ccc2O[C@@H](C)CCCCO[C@@H]1CN(C)Cc1ccc(C(F)(F)F)cc1 was read as PAX8 inh HTS 87* and RAD54 branch 3.
`COc1ccc(S(=O)(=O)Nc2cccc3c2O[C@@H](CN(C)Cc2ccccc2)[C@H](C)CN([C@@H](C)CO)C3=O)cc1` gave RAD52 inh 0, PAX8 inh HTS 2 and RAD54 branch 2.
Cc1ccc(C(=O)n2c(N)nc3ccccc32)cc1 was read as FN deposition inh 0, RAD52 inh -9, PAX8 inh HTS 65* and RAD54 branch 4.
For CCOC(=O)c1cc(CC)sc1NC(=O)CCC(=O)O the results were RAD54 branch 1.
COc1cc(/C=N/NC(=O)c2ccc(-c3ccccc3)cc2)cc(OC)c1OC was read as FN deposition inh 1 and PAX8 inh HTS 80*.
Screening CCOC(=O)c1cnc2c(C(F)(F)F)cccc2c1NCCCN1CCOCC1 returned FN deposition inh -11, RAD52 inh -9, PAX8 inh HTS 11 and RAD54 branch 11.
For COCCCNc1cc(C)nc2ccccc12 the results were FN deposition inh 10, RAD52 inh -14 and RAD54 branch 4.
`CCOC(=O)c1nc2ccccc2s1` gave RAD54 branch 10.
`COc1cccc(-c2ccc3c(c2)[C@H]2[C@H](CCN2C(=O)Nc2ccccc2OC)[C@H](CO)N3C)c1` gave FN deposition inh -22, RAD52 inh 51*, PAX8 inh HTS -25 and RAD54 branch 10.
For Cc1ccc2[nH]cc(/C=C/c3cc[n+](C)cc3)c2c1 the results were FN deposition inh -39, RAD52 inh inactive, PAX8 inh HTS 78* and RAD54 branch inactive.
`COc1ccc(S(=O)(=O)N2CCC3(CC2)CN(Cc2ccccc2OC)[C@@H](CO)c2[nH]c4cc(OC)ccc4c23)cc1` gave RAD52 inh 52* and PAX8 inh HTS 47.
For Cn1c(SCc2ccccc2)nccc1=O the results were FN deposition inh -2, RAD52 inh -9, PAX8 inh HTS 4 and RAD54 branch 1.
Cc1noc(C)c1S(=O)(=O)Nc1ccc2c(c1)C(=O)N([C@@H](C)CO)C[C@H](C)[C@H](CN(C)S(=O)(=O)c1ccc(F)cc1)OCCCC[C@@H](C)O2 was read as RAD52 inh -38, PAX8 inh HTS 5 and RAD54 branch -1.
O=C(N/N=C/c1cc([N+](=O)[O-])ccc1O)c1cccc2ccccc12 was read as FN deposition inh 11, RAD52 inh 5, PAX8 inh HTS 69* and RAD54 branch -3.
C[C@@H]1CN([C@H](C)CO)S(=O)(=O)c2ccc(C#CC3CCCC3)cc2O[C@H]1CN(C)C(=O)Cc1ccccc1 was read as FN deposition inh -10, RAD52 inh -12, PAX8 inh HTS 67*! and RAD54 branch -17.
For COc1ccc(COc2cc(-c3cccc(OC)c3)nc3ccc(NC(=O)c4ccc(C)cc4)cc23)cc1 the results were FN deposition inh 8, RAD52 inh -8, PAX8 inh HTS 80* and RAD54 branch 6.
For O=C(NN=Cc1cc(Cl)ccc1[N+](=O)[O-])c1cccc2ccccc12 the results were FN deposition inh 1, RAD52 inh -57 and PAX8 inh HTS -8.
For Oc1ccc(C[C@H]2CNC(=S)N2CC2CCCN2C[C@H](Cc2ccccc2)N2C[C@H](Cc3ccc(O)cc3)N(CC3CCCCCC3)C2=S)cc1 (some centres undefined) the results were RAD52 inh 44, PAX8 inh HTS 73* and RAD54 branch 4.
For O=C(Nc1ccc(F)cc1)N1CCCCN2[C@H](CO)[C@@H](c3ccc(C#Cc4ccccc4)cc3)[C@@H]2C1 the results were RAD52 inh -5, PAX8 inh HTS 24 and RAD54 branch -3.
`CCOC(=O)NC1CCc2cc(OC)c(OC)c(OC)c2-c2ccc(SC)c(=O)cc21` (centres undefined) gave FN deposition inh -35, RAD52 inh -10 and PAX8 inh HTS 83*.
For Cc1nc(N/N=C/c2ccccn2)sc1C the results were FN deposition inh 2, RAD52 inh -31 and PAX8 inh HTS 73*.
Screening COc1cc(/C=N/O)ccc1OCc1ccc(C(=O)O)cc1 returned FN deposition inh 3, PAX8 inh HTS 94* and RAD54 branch -1.
`O=C(C1CCCC1)N1CC[C@@H]2[C@H](CO)Nc3ccc(C4=CCCCC4)cc3[C@@H]21` gave FN deposition inh -1, RAD52 inh 21 and PAX8 inh HTS 90*.
